One series concerns P. aeruginosa NCTC 13437. As to the kind of experiment: Broth microdilution MIC/MBC, P. aeruginosa. Format: cell-based, Pseudomonas aeruginosa. The following applies: for MBC P. aeruginosa NCTC 13437: value in parentheses; for MIC P. aeruginosa NCTC 13437: value before the parentheses, two values = two repeats. Summed up: (§1)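 CLSI broth microdilution in cation-adjusted Mueller–Hinton broth. Log-phase cultures were diluted to 7.5 × 10^5 CFU/mL, then mixed 1:1 with 2-fold serial dilutions of gold complexes from DMSO or water stocks, in triplicate, and held 37 °C, 18 h, static. MIC: lowest concentration giving >90% inhibition by OD600 against medium-only and bacteria-only wells. […] E. coli ATCC 25922 quality control was checked each run with ciprofloxacin and […].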
For orientation: In broth dilution the organism is exposed to a series of concentrations in liquid medium.

The next series deals with A549 cells. Put plainly: Cytotoxicity assay. The following applies: read-out: IC50 against A549 cells; means ± SEM from two independent experiments. Format: cell-based, human.
The test system of the next series is E. coli ATCC 25922. Put plainly: Broth microdilution MIC/MBC, E. coli. In kind it is cell-based, Escherichia coli. As to conditions: for MBC E. coli ATCC 25922: value in parentheses; for MIC E. coli ATCC 25922: value before the parentheses, two values = two repeats. Summed up:
as §1

The next series deals with E. faecium ATCC 700221. As to the kind of experiment: Broth microdilution MIC/MBC, E. faecium. In kind it is cell-based, Enterococcus faecium. As to conditions: for MIC E. faecium ATCC 700221: value before the parentheses, two values = two repeats; for MBC E. faecium ATCC 700221: value in parentheses. The method, boiled down: as §1
In a further series the test system is A. baumannii NCTC 13420. Put plainly: Broth microdilution MIC/MBC, A. baumannii. In kind it is cell-based, Acinetobacter baumannii. The following applies: for MIC A. baumannii NCTC 13420: value before the parentheses, two values = two repeats; for MBC A. baumannii NCTC 13420: value in parentheses.
The next series relates to E. cloacae NCTC 13405. Put plainly: Broth microdilution MIC/MBC, E. cloacae. Format: cell-based, Enterobacter cloacae. The following applies: for MIC E. cloacae NCTC 13405: value before the parentheses, two values = two repeats; for MBC E. cloacae NCTC 13405: value in parentheses. Summed up: as §1
Series [1] concerns K. pneumoniae ATCC 700603. Put plainly: Broth microdilution MIC/MBC, K. pneumoniae. Format: cell-based, Klebsiella pneumoniae. The following applies: for MIC K. pneumoniae ATCC 700603: value before the parentheses, two values = two repeats; for MBC K. pneumoniae ATCC 700603: value in parentheses. The method, boiled down: as §1
In the next series the test system is S. aureus JE2 (USA300). As to the kind of experiment: Broth microdilution MIC/MBC, S. aureus. In kind it is cell-based, Staphylococcus aureus. The following applies: for MIC S. aureus JE2 (USA300): value before the parentheses, two values = two repeats; for MBC S. aureus JE2 (USA300): value in parentheses. Summed up: as §1
The nature of a further series: Log P determination. As to conditions: n-octanol/water, Au by FAAS.
A further series deals with rat. The following applies: cited from earlier work.
The subject of the next series is Gram-negative strains. Put plainly: Broth microdilution, Gram-negative strains taken together. Format: cell-based.

Molecules are shown by their SMILES. “And” between values parts separate entries of the source, which are not always exact repeats. Identical values can stand only once. Like-named read-outs stand apart in the source and are kept apart here. Bounds are passed on as bounds.

Broadly, the IC50 is the concentration needed to halve the response being measured. Usually log P stands for the decadic logarithm of the partition coefficient of the neutral form, usually between octanol and water. Read a high log P as a more lipophilic compound. Regarding `C[PH](C)(C)[Au][S]CCO` [Compound 40, (2-Mercaptoethanolato)(trimethylphosphine) Gold(I)], the “MBC P. aeruginosa NCTC 13437” value in the series with P. aeruginosa NCTC 13437 was 91 µM. In addition, in the series on A549 cells, the IC50 was determined as 35.1 ± 8.9 µM. For the same compound, in the series with E. coli ATCC 25922, the “MBC E. coli ATCC 25922” value stood at 11 µM. Further, in the series on E. faecium ATCC 700221, the MIC E. faecium ATCC 700221 was determined as 0.3 µM and the MBC E. faecium ATCC 700221 turned out to be 0.3 µM. Moreover, in the series on A. baumannii NCTC 13420, the “MIC A. baumannii NCTC 13420” value is 5.7 µM and 6 µM and 3 µM; the “MBC A. baumannii NCTC 13420” value came to 23 µM. Also, in the series with E. cloacae NCTC 13405, the “MIC E. cloacae NCTC 13405” value is 2.9 µM and 3 µM; the MBC E. cloacae NCTC 13405 turned out to be 3 µM. The “fold enhancement of activity over auranofin, E. cloacae” value with E. cloacae NCTC 13405 (vs auranofin) was determined as 65. In series [1], the “MIC K. pneumoniae” value worked out at 11 μ/mL, the “MIC K. pneumoniae ATCC 700603” value worked out at 11 µM and the “MBC K. pneumoniae ATCC 700603” value came out at 23 µM. Besides, the “fold enhancement of activity over auranofin, K. pneumoniae” value in series [1] (vs auranofin) was 34. In the series with S. aureus JE2 (USA300), the “MIC S. aureus JE2 (USA300)” value was determined as 0.3 µM and the “MBC S. aureus JE2 (USA300)” value was determined as 0.7 µM. Also, the “log P” value in “Log P determination” is listed as −0.15.
Regarding `CC[PH](CC)(CC)[Au][S][C@@H]1O[C@H](COC(C)=O)[C@@H](OC(C)=O)[C@H](OC(C)=O)[C@H]1OC(C)=O` [Compound 1, (2,3,4,6-Tetra-O-acetyl-1-thio-β-D-glucopyranosato)-(triethylphosphine) Gold(I), reference compound], in the series on P. aeruginosa NCTC 13437, the MIC P. aeruginosa NCTC 13437 came out at 377 µM and the MBC P. aeruginosa NCTC 13437 is 377 µM. Besides, the IC50 in the series on A549 cells was 11.3 ± 1.9 µM. In addition, in the series with E. coli ATCC 25922 (MIC/MBC), the “MBC E. coli” value amounted to 16 µg/mL and the “MIC E. coli” value was 16 µg/mL. Also, in the series on E. coli ATCC 25922, the MIC E. coli ATCC 25922 was 24 µM and the MBC E. coli ATCC 25922 came out at 24 µM. Further, in the series with E. faecium ATCC 700221 (Table S1), the “MBC E. faecium” value amounted to 0.25 µg/mL and the “MIC E. faecium” value stood at 0.12 µg/mL. In the series with E. faecium ATCC 700221, the “MBC E. faecium ATCC 700221” value came out at 0.4 µM. Also, in the series on A. baumannii NCTC 13420 (MIC/MBC), the “MBC A. baumannii” value amounted to 32 µg/mL and the “MIC A. baumannii” value was found to be 32 µg/mL. Besides, in the series on A. baumannii NCTC 13420, the MIC A. baumannii NCTC 13420 was determined as 47 µM and the MBC A. baumannii NCTC 13420 amounted to 47 µM. Moreover, in the series with A. baumannii NCTC 13420 (listed as Auranofin), the “MIC A. baumannii NCTC 13420” value is 47 µM and the “MBC A. baumannii NCTC 13420” value stood at 47 µM. Moreover, the “rat acute oral LD50” value with rat is on record as 265 mg/kg. Besides, in the series on E. cloacae NCTC 13405, the MIC E. cloacae NCTC 13405 was determined as 189 µM and the MBC E. cloacae NCTC 13405 came to 189 µM. For the same compound, in series [1], the MIC K. pneumoniae ATCC 700603 amounted to 377 µM and the MBC K. pneumoniae ATCC 700603 worked out at 377 µM. In [1] (listed as Auranofin), the “MIC K. pneumoniae ATCC 700603” value worked out at 377 µM and the “MBC K. pneumoniae ATCC 700603” value amounted to 377 µM. Besides, in the series on S. aureus JE2 (USA300) (Table S1), the “MBC S. aureus” value was found to be 0.06 µg/mL and the “MIC S. aureus” value was 0.03 µg/mL. Also, in the series with S. aureus JE2 (USA300), the “MIC S. aureus JE2 (USA300)” value came out at 0.04 µM and the “MBC S. aureus JE2 (USA300)” value is 0.09 µM. For the same compound, the “log P” value in “Log P determination” came to 0.56.
Regarding `CC[P+](CC)(CC)[Au-][S]c1ccc([N+](=O)[O-])cc1` [Compound 19, (4-Nitrobenzenethiolato)(triethylphosphine) Gold(I)], in the series on P. aeruginosa NCTC 13437, the “MIC P. aeruginosa NCTC 13437” value was more than 546 µM. Moreover, in the series with Gram-negative strains, the “activity toward Gram-negative strains (in words)” value was “completely inactive”. Besides, in the series on E. coli ATCC 25922, the “MIC E. coli ATCC 25922” value was more than 546 µM. Besides, in the series on E. faecium ATCC 700221, the “MIC E. faecium ATCC 700221” value is 0.06 µM and 0.1 µM; the “MBC E. faecium ATCC 700221” value worked out at 0.5 µM. Besides, in the series with A. baumannii NCTC 13420, the “MIC A. baumannii NCTC 13420” value was more than 546 µM. For the same compound, in the series on E. cloacae NCTC 13405, the “MIC E. cloacae NCTC 13405” value is more than 546 µM. For the same compound, the “MIC K. pneumoniae ATCC 700603” value in series [1] was more than 546 µM. In addition, in the series with S. aureus JE2 (USA300), the “MIC S. aureus” value is listed as “in the nanomolar range” and the “MBC S. aureus JE2 (USA300)” value is 0.02 µM. For the same compound, the “fold enhancement of activity over auranofin, S. aureus” value in the series with S. aureus JE2 (USA300) (vs auranofin) is on record as “up to 10”. For the same compound, the “log P” value in the series “Log P determination” is listed as more than 3.28.
As for `CC[PH](CC)(CC)[Au][S]c1ccc(C(F)(F)F)cc1` [Compound 20, (4-(Trifluoromethyl)benzenethiolato)(triethylphosphine) Gold(I)], the “MIC P. aeruginosa NCTC 13437” value with P. aeruginosa NCTC 13437 was more than 520 µM. The “activity toward Gram-negative strains (in words)” value in the series with Gram-negative strains is “completely inactive”. Besides, the “MIC E. coli ATCC 25922” value with E. coli ATCC 25922 was more than 520 µM. In addition, in the series with E. faecium ATCC 700221, the “MIC E. faecium ATCC 700221” value was determined as 0.02 µM and the “MBC E. faecium ATCC 700221” value came to 0.2 µM. In the series with A. baumannii NCTC 13420, the MIC A. baumannii NCTC 13420 turned out to be 520 µM and the MBC A. baumannii NCTC 13420 is more than 520 µM. In addition, the “MIC E. cloacae NCTC 13405” value in the series with E. cloacae NCTC 13405 is more than 520 µM. Also, the “MIC K. pneumoniae ATCC 700603” value in series [1] is more than 520 µM. Besides, in the series with S. aureus JE2 (USA300), the “MBC S. aureus JE2 (USA300)” value was found to be 0.2 µM. In addition, the log partition coefficient (log P) in the series “Log P determination” was more than 3.18.

The values above are taken from publication PMC7941214 (Journal of medicinal chemistry, 2019).
